The EternaBench riboswitch data

Tested on: MS2 coat protein
Assay: apparent Kd, MS2 coat protein; higher = weaker binding; RNA-MaP array; FMN 200 µM where present
How it was run: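 Designs were transcribed by stalled E. coli RNA polymerase on Illumina sequencing-chip clusters. They were titrated with SNAP-549-labelled MS2 coat protein from 0.7 or 1.5 nM, doubling to 3 µM, in 100 mM Tris-HCl pH 7.5, 80 mM KCl, 4 mM MgCl2, BSA, DTT, yeast tRNA and Tween-20, without and then with constant ligand. The apparent Kd is the median of filtered per-cluster fits after normalisation of green signal to red-channel RNA signal and control-cluster median Fmax.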

[1] = designed as: OFF switch for flavin mononucleotide, no ligand
[2] = ligand present: flavin mononucleotide, designed as: OFF switch for flavin mononucleotide
[3] = designed as: ON switch for flavin mononucleotide, no ligand
[4] = ligand present: flavin mononucleotide, designed as: ON switch for flavin mononucleotide

| Sequence | apparent Kd [1] [nM] | apparent Kd [2] [nM] | apparent Kd [3] [nM] | apparent Kd [4] [nM] |
| --- | --- | --- | --- | --- |
| CUCCUACAUGAGGAUCACCCAUGUCAGGAUAUCUCAGUGGCACCUAAAGGCGCCACCCAGAGAAGGGACGUGCA | 11.6 | 14.8 |  |  |
| AAACCGUGUGGAGGAUAUGCAGUUGAGGUAAGGCGGCAGCUCUAUACGACAGCAGAAGGCCACAUGAGGAUCACCCAUGUAGGU | 122 | 53.2 |  |  |
| CGAUAGGACAGAGGAUAUGCCGAUAGGAUCUACUAUCGAAGAAUCCUCACAUGAGGAUCACCCAUGUAGAAGGCUGUCCUAUCU | 7.9 | 38.1 |  |  |
| CUUUUGUGAGGAUAUCAGUAGUAAAAAAAUAAAAUUACUAUUGAGAAGGCACAUGAGGAUCACCCAUGUUCCUC | 34.5 | 168 |  |  |
| AUUGUUAAGUUAGGAUAUAGUAAAAUAAUUUAGUUAGAAGGAGCUCACAUGAGGAUCACCCAUGUAAGAGGAUCACCCAUGUAU | 25.6 | 20.1 |  |  |
| CGACACCAGACAGGAUAUGCUGGACUUUGUCCAGCAGAAGGGUCUAAACAUGAGGAUCACCCAUGUAUGGUGUCGAAAUUUAAU |  |  | 51.1 | 8.06 |
| GUUUGACAUGAGGAUCACCCAUGUGAGGAUAUACGAGUAGCUGCUAGGUAGUUAGUAUGUAGAAGGUGCGUGUU | 75.6 | 71 |  |  |
| UUUUACUGAGGAUAUACAUUUUUUUAUUUAUUUAUAAUAUUACAUGAGGAUCACCCAUGUAGAAGGCAGAUUUU | 27.4 | 24.4 |  |  |
| GUGGUGGGUUGAGGAUAUUGGUUGUUGUUGUCCCACAUGAGGAUCACCCAUGUGGGUUGUGGUUUUGAGAAGGUUGGUUGCCGG |  |  | 18.8 | 16.6 |
| UGUUACUAGUAAGGAUAUACUAGCGAUAAGCUAGUAGAAGGUACAGUCUUUUGUAUAACAUGUUUACAUGAGGAUCACCCAUGU |  |  | 10.6 | 8.02 |
| AUAAAUCAUGUAGGAUAUGCGUGGCGAAGCUAUGCAGAAGGACAUGAGGAUCACCCAUGUCUGUCCGUCUGCGUACAGACGGAA | 29.3 | 274 |  |  |
| AAUAUGAGCUGGUAUAAAUCCGAAACAUGAGGAUCACCCAUGUAGGAUAUCAGCACGAUAAGUGCUGAGAAGGACAUCCAGCUC | 15.2 | 16.2 |  |  |
| GUCUUUUUACAGAAGGUGUUUAACAUGAGGAUCACCCAUGUAUAUAUGGUUAAAUUUGAUAAUAACAAGGAUAUGUACUAAUCA |  |  | 53.4 | 46.4 |
| UAGAUGGGAGGAUAUACAUAGAUACAGAUUCGUGUAGUGCUACAUGAGGAUCACCCAUGUAGAAGGCCCGUCUU | 16.2 | 71.9 |  |  |
| UGUAUGGACAGAGGAUAUACGUGCUAGAGAUACUAGCUAAUAAUCCUUACAUGAGGAUCACCCAUGUAGAAGGCUGUCCAUACU | 20.5 | 45.6 |  |  |
| GUCGGAAACGACAAAGUAGCAUAGGAGGAUAUUCAUCCUCACAUGAGGAUCACCCAUGUAAAUUGGGAGAAGGCCUAUGCUACA |  |  | 515 | 301 |
| GUUAGGCAUGUAGGAUAUCCAUUGCGUCGCGUUGGAGAAGGGCAGCACACAUGAGGAUCACCCAUGUGGUCUCCCAUGAUGUGU | 215 | 254 |  |  |
| UGAUAACAUGUAGGAUAUGCAGCAUUGACCACUGCAGAAGGACAUGAGGAUCACCCAUGUACCGAUACUAUGGGAUCACGCAAU | 24.3 | 87.4 |  |  |
| UUCCUGUCAGGAUAUGACUAGAUGCACGUUAGUGUGUUUACUUAGAAGGGACAUGAGGAUCACCCAUGUAGUCC | 36.2 | 33 |  |  |
| CUUUUGUGAGGAUAUCAGUAGUAAAAAAUUAAAAUUACUACUGAGAAGGCACAUGAGGAUCACCCAUGUUCCUC | 40.1 | 284 |  |  |
| AAUUUUUAACAGAAGGCGUUUAUAUUUAAGUUACGAGGAUAUGUAUAACAUGAGGAUCACCCAUGUAACAUGGAUAUUUAAUAA |  |  | 10.3 | 8.49 |
| GAGAGCCGAGGAUAUACAUGAGGAUCACCCAUGUAAAAAAAAAAAAAAAAAAAAUCAUGUAGAAGGCGGCUUUC | 122 | 89.8 |  |  |
| UCUAGACCGACAGGAUAUCAUGGCUGGAUAUAGUACAUGAGGAUCACCCAUGUCGGCUAGAGCGAUGAGAAGGGUCGGUUGCUC |  |  | 414 | 87.3 |
| CGCAACAUACAGAAGGAGUAAAUUAGAAGUGUACUAGGAUAUGUAAACAUGAGGAUCACCCAUGUCGAAUGUGUUAUAGUUGCG | 8.24 | 8.53 |  |  |

| Sequence | apparent Kd [1] [nM] | apparent Kd [2] [nM] | apparent Kd [3] [nM] | apparent Kd [4] [nM] |
| --- | --- | --- | --- | --- |
| ACAGCGGAGGCAGGAUAUCGCACAUGAGGAUCACCCAUGUGGUUAUUUACGGGUUGGUGGUCACGCGAGAAGGGCCAACCAUAA | 59 | 31.7 |  |  |
| AAAGCAACAUGAGGAUCACCCAUGUAGGAUAUCGCUAUUGUAAUCAUGAAACAUGAUUACAAUAGCGAGAAGGACAUAUGCUUU | 6.77 | 9.48 |  |  |
| GUGUAGAUAUCAGGAUAUCUAUUUCCUACAUGAGGAUCACCCAUGUAGAUGAUCACCCAUGUAAAGGAGAAGGGAUAUCUAUAC |  |  | 192 | 156 |
| GAAUCGAAAAUACGAGCAUGUACACAGGAUAUCCCGUGACAUGAGGAUCACCCAUGUAACACAUUGGAGAAGGGUGUUCACGUA |  |  | 153 | 14.8 |
| UGGUACUAGGGAGGAUAUGGGAAGAUACAUGAGGAUCACCCAUGUUUAAGAAUGCCGAGAGGCAACUAGAAGGCCCUAGUACCA |  |  | 529 | 19.2 |
| GUUGCUUAUGAGAAGGCGAUCAUGAAACAUGAUCGAGGAUAUCAUGUAAACAUGAGGAUCACCCAUGUAUGGGUAUUAUGCAGC |  |  | 320 | 69.3 |
| UAAUAAAGCAGUGUAUUAAGAUCACAUGAGGAUCACCCAUGUAAGGAUAUGAGCAGAAAAUCUGCUCAGAAGGUACGAACACUG | 9.51 | 32.4 |  |  |
| CUGGAUCACGCAGGAUAUUACAUGAGGAUCACCCAUGUCAGGACUGCAAUAUCGUCUCCUCGUUGUGAGAAGGGCGGAAUCAUU | 14.6 | 26.3 |  |  |
| CUUAUGUGAGGAUAUGGUGUUGGCCACAGGAAAAAGAUCCUCCAGAAGGCACAUGAGGAUCACCCAUGUAGUGA | 39.7 | 147 |  |  |
| GUAAGUACGAGAGGAUAUUGACAUGAGGAUCACCCAUGUAUUUGGGAGUGUUCACUGAAUUCUUACGAGAAGGCUCGUACAUAC | 218 | 242 |  |  |
| ACAAAUUCUGACAUGAGGAUCACCCAUGUUAGAUUGUUAUGUCAGGAUAUUAUCUGGCAACCAGAUGAGAAGGGACGAUUUGUG |  |  | 10.6 | 7.15 |
| GGACAUCCCACAGGAUAUGCUGGACUUUGUCCAGCAGAAGGGUGAAAUACAUGAGGAUCACCCAUGUGGAUGUCCAUAUUUAAU |  |  | 747 | 253 |
| UCAGUAGAGUCAGGAUAUACGUUAAAAUUUCCUCACAUGAGGAUCACCCAUGUAGAAGGGACUCUACUGUAAGUCGGAAACGAC | 35.2 | 686 |  |  |
| AAACGGGCAGGAUAUGCGUACUCACGGGAAAACUGAAUGGUACAUGAGGAUCACCCAUGUAGAAGGGCUUAAAA | 53.5 | 46.1 |  |  |
| UCCGAUGUACAUGAGGAUCACCCAUGUCACAUGCCCGUGACACAGGAUAUCCAGGAUAGGCCAAAGGAGAAGGGUGAUCCGCGG |  |  | 64.3 | 94.5 |
| GGCUACGUUUCGUAGCAGUGUCAUCGAGAAGGCCCUGACAUGAGGAUCACCCAUGUUGUUACAUGGGAGGAUAUCGAUGAUACU |  |  | 13.3 | 5.12 |
| AACAUUGACAAGAAGGCAAACAUGAGGAUCACCCAUGUUCUGCAUGUAUAUUGAGGAUAUUGCCAAUGUAUGUGGAUCACCCAA | 6.76 | 14.8 |  |  |
| AAGAGAAAAGCAGGAUAUCUAUAGGCUCCUUAACAUGAGGAUCACCCAUGUAGAGAAGGGCUAAGACCGACUCUUCGGAGUUGA | 9.23 | 27.6 |  |  |
| CGGGCUGCCAGAGGAUAAUGGACAUGAGGAUCACCCAUGUGUCAGGAUAUGGGUUUCACAUGGACUCAGAAGGGACCAGCCCAA |  |  | 101 | 24.9 |
| AAUAUGUUGCAGAAGGCCAUGUUGUGGUAGUACCUCAUGACAUGAGGAUCACCCAUGUCUGUGAUGGAGGAUAUGCAAUAUAUU | 8.87 | 14.8 |  |  |
| GCCCUCGCUGAGGAUAUUAUCUGGCUCGAUUGAUAAGAAGGCAGUACAUGAGGAUCACCCAUGUGGUUCGUUCG | 69.5 | 265 |  |  |
| CGGCAAUGACGAGGAUAUAGACAUGAGGAUCACCCAUGUAACAGUAUUACAGGGCGUCUUCUCAGCUAGAAGGCGUUCUAUGCC | 37.3 | 88.4 |  |  |
| UUUUAACAUGAGGAUCACCCAUGUGAGGAUAUCGAAAUUUAUAUUAAUAUUAAUUAUACGAGAAGGCACAUUUU | 83.6 | 82.8 |  |  |
| CUGAAGAGAGAAGGAUAUCACAGGAUGGAGAUCUCUGAAUAAACAUGAGGAUCACCCAUGUCCAGUGAGAAGGUCUCGGUUCCG | 186 | 195 |  |  |
